Screen size: about 320,000 compounds; about 310 (0.097%) were called active.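 Rule for the calls: active = mean replicate activation of at least 60% and every replicate at or above 60%; inconclusive = mean or all-replicate condition met, but not both; inactive = mean below 60% and not all replicates reaching 60%.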 Shown is part of a subset that was picked to be rich in actives.
Test: enhancers of HDL lipid transfer via mSR-BI – ldlA[mSR-BI] CHO cells, DiI fluorescence, primary screen (AID 504775);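 note: 0% = median plate neutral-control signal and 100% = twice that signal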
Settings: DiI-HDL uptake fluorescence, 3 h, at 12.5 µM, active compounds read high, 100 = double the neutral-control signal
Method in brief: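 Test system: SR-BI-overexpressing, LDLR-lacking CHO cells; Also added: labelled HDL, 10 µg/mL; Measured by: bottom-read cell fluorescence after medium removal, ex 550/em 595 nm; Timing: 3 h uptake period with compound, 37 °C; Buffer or medium: F12, 0.5% BSA, 25 mM HEPES; Doses: single compound concentration, delivered by pin transfer.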

activation, inactive:
COc1ccc(Br)cc1/C=N/Nc1ccc(S(=O)(=O)Nc2ccccc2C(=O)O)cc1[N+](=O)[O-] 16.3%, Cc1cc(NC(=O)c2cc3ccccc3o2)no1 18.7%, Cc1cc([N+](=O)[O-])c(=O)[nH]c1C 9.21%, CC12CCCCC1=CC(=O)CC2 (stereo unspecified) 0.111%, CN(O)C(=S)c1ccccc1 24.5%, OC(COc1ccccc1)CN1CCN(c2cccc(Cl)c2)CC1 (stereo unspecified) -8.42%, COC(=O)Cc1c(-c2[nH]c3ccccc3c2CC(=O)OC)[nH]c2ccccc12 -37.9%, COc1cccc(CNC(=O)CN(C)S(=O)(=O)c2ccc3c(c2)c(=O)n(C)c(=O)n3C)c1 -3.22%, N#CC1=C(N)Oc2cc(N)ccc2C1c1ccccc1 (stereo unspecified) 23.9%, Cc1ccc2c(O)c(Cc3ccccc3)c(=O)[nH]c2n1 -7.66%, COc1ccc(CCC(=O)Nc2ccc(Cl)c(S(=O)(=O)N3CCOCC3)c2)cc1OC -60.3%, O=C1C(Cl)=C(Oc2ccccc2)C(=O)c2ccccc21 -13.1%, COc1cc(/C=C/CNC[C@H]2O[C@@H](n3cnc(C(N)=O)n3)[C@H](O)[C@@H]2O)ccc1O 8.13%, COc1cccc(-c2sc3ccc(OC)cc3c2-c2ccc(OCCN3CCCCC3)cc2)c1 -2.84%, CN(C)C(=S)N=c1ssc(=S)n1Cc1ccco1 -0.753%, C#CCOCCOCCOCCNc1nc(N2CCN(C(=O)Cn3cc(CCO)nn3)CC2)nc(N2CCN(C(=O)Cn3cc(CCCN=C(N)N)nn3)CC2)n1 17.5%, NC(=O)c1ncn([C@@H]2O[C@H](CNCc3cnc(N4CCOCC4)s3)[C@@H](O)[C@H]2O)n1 -12%, C=CCN1C=C(C(=O)c2ccccc2)C(=O)CC1 19.3%, COc1ccc(CCNC(=O)c2ccc(NC(=O)CC3SC(N4CCCCC4)=NC3=O)cc2)cc1OC (stereo unspecified) -66.6%, COc1ccccc1N(CC(=O)Nc1c(C)n(C)n(-c2ccccc2)c1=O)S(=O)(=O)c1ccccc1 12%, O=C(NCC(O)c1ccc([N+](=O)[O-])cc1)C1CCCCC1 (stereo unspecified) 2.53%, O=C(NCc1ccccc1)c1cccc(NC(=O)C2CCCCC2)c1 -0.488%, O=C(CCCCCCCC(=O)N1CCCCC1)N1CCCCC1 7.36%, O=C(NCCc1ccccc1)c1cccc(NC(=O)c2ccccc2)c1 -9.83%, S=C(Nc1ccccc1)Nc1ccc2ccccc2c1 -9.12%, CCCOc1ccccc1C(=O)NCCCC(=O)O 21.5%, Nc1ccc2[nH]c(=S)sc2c1 -5.72%, CC1CN(Cc2ccco2)C(=S)N(c2ccccc2)C1=O (stereo unspecified) 33.1%, Cc1cc(OCCCC(=O)Nc2cc(S(=O)(=O)N3CCOCC3)ccc2N2CCOCC2)ccc1Cl -17.2%, COC1=NC2=NCCN2C(OC)=N1 7.98%, Cc1ccccc1N1CCN(C(=O)c2cccnc2)CC1 2.45%, O=[N+]([O-])c1ccc(N2CCOCC2)cc1 -9.57%, N#CCc1c[nH]c2ccc([N+](=O)[O-])cc12 13.4%, CCOC(=O)c1c(C)[nH]c(C(=O)OCC(=O)N2CCCC2=O)c1C 24.7%, O=C1/C(=C\c2ccc([N+](=O)[O-])cc2)CS(=O)(=O)C/C1=C/c1ccc([N+](=O)[O-])cc1 -17.7%, O=C(NNC(=O)c1ccc2ccccc2c1)c1ccc(Cl)cc1 17.1%, COc1ccc(/C=C2/CCCc3ccccc3C2=O)cc1 -12.7%, CN(Cc1ccccc1)C(=O)c1ccc(NC2=NC3CS(=O)(=O)CC3S2)cc1 (stereo unspecified) -2.73%, CCC(CC)c1nnc(NC(=O)C2=COCCO2)s1 9.84%, CC(=NNC(=S)N1CCCCCC1)c1ccccn1 -22.4%, CN1CCOC1c1ccc(C2OCCN2C)cc1 (stereo unspecified) 6.99%, O=C(NCCc1ccccc1)c1c[nH]c2ccc(F)cc2c1=O -17.9%, COc1ccc(CC(=O)N[C@@H]2c3cc(OC)c(OC)cc3C[C@H]2OCc2ccccc2)cc1 -26.8%, CN(C)CCNC(=O)c1ccc(Cl)c2cc3ccccc3nc12 8.43%, CCN1C[C@@H]2[C@@H]3C(=O)N(C)C(=O)[C@@H]3[C@](C)(C1=O)N2C(=O)c1ccccc1 -27.8%, COc1cc(NC(=S)NCc2ccc(S(N)(=O)=O)cc2)cc(OC)c1 1.73%, NN=C(NN=Cc1ccccc1)c1ccccc1 1.04%, Cc1cc(C)c(C=NNc2nc3c([nH]2)c(=O)n(C)c(=O)n3C)c(C)c1 12.4%, COc1ccc(CNC(=O)COC(=O)C2=Cc3ccccc3OC2)cc1 3.54%, CCOC(=O)c1ccccc1NC(=O)CSc1nc2c(sc(=S)n2CC)c(=O)[nH]1 15.7%, Cc1ccc(S(=O)(=O)N2CCC(C(=O)N3CCCCCCC3)CC2)cc1 -7.71%, Cc1ccc(C(=O)O)c(NC=O)c1OCc1ccccc1 19.3%, O=C(CSC(=S)N1CCOCC1)c1ccccc1 -13.4%, O=c1nc(NO)ccn1C1CCCO1 (stereo unspecified) 15.7%, O=C1NC(c2ccccc2)Cc2ccncc21 (stereo unspecified) 37.2%, O=C(NNS(=O)(=O)c1ccc(F)cc1)c1ccc([N+](=O)[O-])cc1Cl 4.85%

activation, active:
COc1ccc2sc(-c3ccccc3OC)c(-c3ccc(OCCN4CCCC4)cc3)c2c1 88%, O=C(C1=C(O)C(=O)N(Cc2ccccc2)C1c1cccnc1)c1ccco1 (stereo unspecified) 66.5%, O=C(NNS(=O)(=O)c1ccc([N+](=O)[O-])cc1)C1CCCCC1 62.5%, Cc1ccc2c(c1)NC(=O)[C@@]1(C)[C@@H](c3ccccc3)[C@H]3COc4ccc(Cl)cc4[C@@H]3N1C2=O 138%, O=C(C[C@H]1C[C@H](C(=O)N2CCOCC2)[C@@]2(CCC3CCCC3)c3[nH]c4ccc(Cl)cc4c3CCN2C1=O)NCc1ccco1 82.2%
